37 sequences from the array DNA melting data of Ke et al. (doi:10.1101/2024.01.08.574731) can be followed below.

The nature of data set [1]: folding enthalpy; higher = less favourable; fluorescence melt of hairpins on a sequencing array, two-state fit. The note with it: sodium 0.088 M. An outline of the steps: (§1)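 Cy3 fluorescence of library hairpins on a sequenced MiSeq flow cell, with annealed Cy3 and quencher oligos, was imaged in 50 mM Na-HEPES pH 8.0, 25 mM NaCl in 2.5 °C steps up to 60 °C. Signals were normalised to pre-quench Cy3 and to control variants. Melting temperature and folding enthalpy came from bootstrapped two-state fits, inverse-variance combined over four replicates. Fitted temperatures were raised by 9.35 °C to match UV melts.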

The nature of data set [2]: melting temperature; fluorescence melt of hairpins on a sequencing array, two-state fit, raised by 9.35 °C to match UV melts. The note with it: sodium 0.088 M. An outline of the steps: as §1

Turning to GATCAACACCTTGATC ((((((....)))))), the folding enthalpy in data set [1] was -32.7 kcal/mol. In addition, the Tm in data set [2] amounted to 46.7 °C.

Regarding GCATCGCGAAAGCAACGC ((.(.((....)).).)), in data set [1], the folding enthalpy was -13.5 kcal/mol. Also, the Tm in data set [2] is 40.6 °C.

GTGCAAGGAAACTTGTGC (..((((....))))..): in data set [1], the folding enthalpy is -22.4 kcal/mol. Moreover, the Tm in data set [2] is 37.4 °C.

For GATAGGCGAAAGCCAATC (((.(((....))).))), the folding enthalpy in data set [1] is -19 kcal/mol. The Tm in data set [2] stood at 43 °C.

GAGGGCGAAAGCCTCCTC ((((((....)))..))): the folding enthalpy in data set [1] is -9.66 kcal/mol. The Tm in data set [2] was found to be 40.5 °C.

As for GTAGCAGAAATGCTAC ((((((....)))))), in data set [1], the folding enthalpy is -35.4 kcal/mol. In addition, the Tm in data set [2] was 55.9 °C.

For the sequence GCCAAGCGAAAGCTGAGC ((..(((....)))..)), the folding enthalpy in data set [1] is -15.3 kcal/mol. Besides, the Tm in data set [2] was found to be 47.7 °C.

Regarding GCTATAGGAAACTATAGC (((((((....))))))), in data set [1], the folding enthalpy was -39.5 kcal/mol. Moreover, the Tm in data set [2] amounted to 53.2 °C.

As to GGATCGGGAAACCGGTTC (.(.(((....))).).), the folding enthalpy in data set [1] was -20.1 kcal/mol. Also, the Tm in data set [2] was 38.2 °C.

For the sequence GGGTGCACGAAAGTGCCC (((..(((....)))))), the folding enthalpy in data set [1] was -12.9 kcal/mol. In addition, the Tm in data set [2] was found to be 52.6 °C.

GATCTACTACTAGATC ((((((....)))))): the folding enthalpy in data set [1] is -31.4 kcal/mol. Further, in data set [2], the Tm is 37.5 °C.

For the sequence GACTAACGAAAGTTGGTC (((.(((....))).))), the folding enthalpy in data set [1] was -40.4 kcal/mol. For the same sequence, the Tm in data set [2] is 51.3 °C.

Consider GCGTGTTACGC ((((...)))), for which the folding enthalpy in data set [1] was -24 kcal/mol. In addition, the Tm in data set [2] worked out at 61.6 °C.

As to GATCAGTATTCTGATC ((((((....)))))), the folding enthalpy in data set [1] is -39.1 kcal/mol. The Tm in data set [2] came to 51 °C.

With GTGAGGGGAAACCCTCGC (.(((((....))))).), in data set [1], the folding enthalpy is -34 kcal/mol. In addition, the Tm in data set [2] is 53.5 °C.

Consider GCTACTCGAAAGAGAAGC (((.(((....))).))), for which the folding enthalpy in data set [1] is -28.6 kcal/mol. The Tm in data set [2] amounted to 50.4 °C.

For GCTCGAGGAAACTTGGGC ((.(.((....)).).)), the folding enthalpy in data set [1] was -19.4 kcal/mol. In data set [2], the Tm turned out to be 37.4 °C.

Regarding GTTTGTACGAAAGTAAAC (((..(((....)))))), the folding enthalpy in data set [1] was -24.3 kcal/mol. Besides, the Tm in data set [2] is 32.8 °C.

As to GTTAGTGGAAACGCTAAC (((((.(....).))))), the folding enthalpy in data set [1] was -31.8 kcal/mol. Besides, the Tm in data set [2] is 45.3 °C.

As for GTCTGCGAAAGCATCGAC ((((((....)))..))), the folding enthalpy in data set [1] was -14.8 kcal/mol. The Tm in data set [2] was found to be 33.6 °C.

Consider GCTAGAGGAAACTTTAGC ((((.((....)).)))), for which the folding enthalpy in data set [1] was -20.8 kcal/mol. Moreover, in data set [2], the Tm was 35 °C.

For GAGCTTGCGAAAGCACTC (((..(((....)))))), in data set [1], the folding enthalpy is -10.9 kcal/mol. Moreover, the Tm in data set [2] is 39.7 °C.

For the sequence GATCTAACAGTAGATC ((((((....)))))), the folding enthalpy in data set [1] is -15.6 kcal/mol. In addition, the Tm in data set [2] is 36.5 °C.

GATCACACCAGTGATC ((((((....)))))): the folding enthalpy in data set [1] was -38.6 kcal/mol. For the same sequence, in data set [2], the Tm amounted to 59 °C.

In the case of GTTTTAGGAAACTAAAGC (.(((((....))))).), the folding enthalpy in data set [1] is -15 kcal/mol. Moreover, the Tm in data set [2] stood at 31.5 °C.

Consider GATCCGTTTGCGGATC ((((((....)))))), for which the folding enthalpy in data set [1] was -37.7 kcal/mol. Further, the Tm in data set [2] was found to be 62.3 °C.

As for GATCCGTGTGCGGATC ((((((....)))))), the folding enthalpy in data set [1] is -38.8 kcal/mol. The Tm in data set [2] came to 66.7 °C.

Turning to CGAACCGGAAACGGTCG (((.(((....)))))), the folding enthalpy in data set [1] is -23 kcal/mol. The Tm in data set [2] worked out at 51.4 °C.

With GATCCGACGACGGATC ((((((....)))))), the folding enthalpy in data set [1] was -36.6 kcal/mol. Moreover, the Tm in data set [2] was 56.7 °C.

With GCTGCAGCGAAAGCTAGC (((..(((....)))))), the folding enthalpy in data set [1] is -11.9 kcal/mol. Besides, the Tm in data set [2] turned out to be 48.7 °C.

Turning to GATGAAGAAATTCATC ((((((....)))))), in data set [1], the folding enthalpy was -24.9 kcal/mol. In data set [2], the Tm amounted to 43.3 °C.

In the case of GATCTTCACTAAGATC ((((((....)))))), the folding enthalpy in data set [1] is -29.7 kcal/mol. The Tm in data set [2] stood at 43.9 °C.

As for GGGCGACCGAAAGGTCCC (((..(((....)))))), the folding enthalpy in data set [1] is -13 kcal/mol. Further, in data set [2], the Tm stood at 49.8 °C.

GATCGAATGGTCGATC ((((((....)))))): the folding enthalpy in data set [1] was -20.2 kcal/mol. In addition, the Tm in data set [2] is 51.4 °C.

Regarding GCCCTGCGAAAGCAGAGC ((.((((....)))).)), in data set [1], the folding enthalpy is -18.8 kcal/mol. Also, in data set [2], the Tm amounted to 60.4 °C.

Turning to GCACAGTCGAAAGACTGC (((..(((....)))))), the folding enthalpy in data set [1] was -8.86 kcal/mol. For the same sequence, the Tm in data set [2] came to 39.3 °C.

For GGGGACACGAAAGTGCCC (((..(((....)))))), the folding enthalpy in data set [1] was -20.5 kcal/mol. The Tm in data set [2] came out at 55.5 °C.
